This is a sample that favours compounds with a hit; in the whole collection about 2.5% have one here.
ABHD5-PLIN5 inh: inhibitors of human ABHD5-perilipin-5 interaction | Q00G26+Q8WTS1 | Split G. princeps luciferase complementation, luminescence, 4 h | inhibition, % at 4 µM | 0.78% of 360,000 active;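 active means inhibition above the mean inhibition across every tested compound plus 3 SD, cut at about 22% in these data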;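 further: 0% = DMSO only wells and the 100% control is not disclosed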
Beta2AR agonist: activates human beta-2 adrenergic receptor causing internalization | P07550 | Am2.2-beta2AR cells, FAP receptor internalization, flow cytometry | response, % (test concentration not listed) | 0.43% of 340,000 active | AID 504454;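 active means response above a set limit, near 3 SD of response in nonfluorescent compounds, cut at about 42% in these data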
Arr AP2 block: blocks beta-arrestin peptide binding to AP2 adaptin. AID 504490. FITC-arrestin peptide / GST-AP2 beads, flow cytometry; AP2 beta2 appendage carries R879A mutation. inhibition, % at 10 µM. 0.31% of 340,000 active;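 active means inhibition above a set limit, near 3 SD of compounds lacking own fluorescence, cut at about 54% in these data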;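 further: plate controls were DMSO wells for no effect and 5 µM unlabelled arrestin peptide for full effect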
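Assay system: GST-AP2 R879A bound to glutathione beads, E. coli-expressed; Medium: PBS with 0.05% Tween 20 and 0.1% BSA; Also added: fluorescein-tagged arrestin peptide at 50 nM final; Timing: 12 min plus 1 h, RT; Measured by: flow cytometry, FL1 (488/535 nm); Evaluation: percent drop in bead-associated FITC signal.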
MBD2 inh: inhibitors of human MBD2 binding to methylated oligonucleotide. Q9UBB5. inhibition, % at 4.4 µM. AID 686964. TR-FRET. 0.31% of 370,000 active; in the data active means inhibition above about 13%
Rin1-Abl PPI inh: human Rin1-Abl interaction inhibition. P00519+Q13671. TR-FRET Rin1/Abl binding, biochemical. inhibition, % at 7.35 µM. 0.4% of 360,000 active. AID 588664; in the data active means inhibition above about 5%, passing the limit was not always enough
UHRF1 MBD2 ctr: human UHRF1 methylated DNA binding inhibitors | 0.75% of 370,000 active | AID 687016 | UHRF1 binding to methylated oligo, TR-FRET | inhibition, % at 4.4 µM | Q96T88; in the data active means inhibition above about 21%;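 further: UHRF1 SRA domain binding a hemimethylated CpG hairpin DNA probe; 0% = median of test compound wells and 100% = reference inhibitor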
Target sequence (Q96T88 whole entry, looked up, the tested form may be a part): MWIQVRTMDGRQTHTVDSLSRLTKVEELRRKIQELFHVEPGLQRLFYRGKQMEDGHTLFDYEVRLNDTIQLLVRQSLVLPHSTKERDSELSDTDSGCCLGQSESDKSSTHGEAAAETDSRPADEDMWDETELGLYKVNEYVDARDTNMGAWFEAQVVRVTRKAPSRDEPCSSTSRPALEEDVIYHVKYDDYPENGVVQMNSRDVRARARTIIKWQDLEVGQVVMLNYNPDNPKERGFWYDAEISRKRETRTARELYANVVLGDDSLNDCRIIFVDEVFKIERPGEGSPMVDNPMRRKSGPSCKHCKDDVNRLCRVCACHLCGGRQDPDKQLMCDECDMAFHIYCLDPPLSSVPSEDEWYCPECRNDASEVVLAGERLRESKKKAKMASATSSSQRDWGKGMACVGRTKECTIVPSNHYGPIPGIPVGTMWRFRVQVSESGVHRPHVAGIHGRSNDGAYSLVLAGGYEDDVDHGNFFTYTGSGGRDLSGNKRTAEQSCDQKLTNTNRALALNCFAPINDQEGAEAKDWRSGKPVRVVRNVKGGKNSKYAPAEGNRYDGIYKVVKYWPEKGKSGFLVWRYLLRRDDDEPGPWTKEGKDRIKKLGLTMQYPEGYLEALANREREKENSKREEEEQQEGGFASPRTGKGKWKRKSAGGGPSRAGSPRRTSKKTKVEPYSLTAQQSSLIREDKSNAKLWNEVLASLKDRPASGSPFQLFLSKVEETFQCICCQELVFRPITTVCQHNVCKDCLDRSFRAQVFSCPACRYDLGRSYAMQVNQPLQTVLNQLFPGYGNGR
An asterisk follows results filed as active; x = not tested or not shown.

SMILES	ABHD5-PLIN5 inh	Beta2AR agonist	Arr AP2 block	MBD2 inh	Rin1-Abl PPI inh	UHRF1 MBD2 ctr
CCOC(=O)[C@]12CCCCC/C=C\1N(CCc1ccc(Cl)cc1)C(=O)[C@H]2CC(=O)N1CCN(C(=O)c2ccco2)CC1	x	x	x	0	x	1
Cc1cc(NC(=O)CCC(=O)N(C2CC2)C(C(=O)NC(C)(C)C)c2ccccc2Cl)no1 (centres undefined)	-1	-11	-4	1	3	4
Cc1c(C)c2ccc(OCC(=O)Nc3ccc(N4CCC(C)CC4)cc3)cc2oc1=O	4	1	1	-1	4	-1
Cc1csc(SCC(=O)Nc2nc3ccccc3s2)n1	0	-4	4	1	0	-2
O=C(OC12CCCN(C1)/C(=C/c1ccncc1)C2)C1CCCCC1 (centres undefined)	x	x	x	0	x	-3
COc1ccc(-c2nc3cc([N+](=O)[O-])ccc3o2)cc1	0	-3	1	-4	3	21*
CC(C)CC(=O)NC(=S)Nc1ccccc1C(F)(F)F	-4	29	2	1	0	3
O=C(O)c1cccn2c(=O)c3ccccc3nc12	0	9	-8	11	-3	21*
O=C(N/N=C/c1cccc([N+](=O)[O-])c1)c1cc[n+](CCO)cc1	-4	46*	9	-6	3	2
CN1CCN(S(=O)(=O)c2cc(C(F)(F)F)ccc2Cl)CC1	-3	-4	-14	1	-2	31*
Cc1ccc(NC(=S)NC(=O)CC2CC(C)(C)OC2=O)cc1 (centres undefined)	-4	0	8	3	-3	62*
O=C(Nc1ccc([N+](=O)[O-])cc1)c1ccccc1	-2	4	2	1	-1	1
Cc1c(N=C2SC(CC(=O)Nc3ccccc3)C(=O)N2CCN2CCOCC2)c(=O)n(-c2ccccc2)n1C (centres undefined)	-4	-5	-8	3	-2	28*
COc1ccccc1Cc1c(C(C)(C)C)nc2c(C)cc(Br)cn12	x	x	x	2	x	23*
Cn1c(=O)[nH]c2c(Br)nccc21	x	x	x	-3	x	1
COc1ccc(-c2nc3c4ccccc4ccn3c2Cc2ccsc2)cc1OC	6	x	x	12	3	21*
Cc1ccc(Sc2ccc(/C=N/O)cc2[N+](=O)[O-])cc1	5	58*	0	5	2	2
O=C(Cn1cc(SCc2ccccc2Cl)c2ccccc21)N1CCOCC1	-7	4	-13	9	-2	24*
O=C(O)c1ccc(N/N=C/c2cc3c(cc2[N+](=O)[O-])OCO3)cc1	5	8	54	-8	0	-3
COc1ccc(Nc2nc(OC)nc(OC)n2)cc1	1	1	9	2	-1	-1
COC(=O)C1CN(Cc2ccc(F)cc2)CCS(=O)(=O)N1Cc1cn(CCOC(C)=O)nn1 (centres undefined)	x	x	x	3	x	14
O=C(Nc1ccccc1Cl)C1C2CCC3C(CCC21)C3(Cl)Cl (centres undefined)	-4	2	26	-4	-4	-1
O=S1(=O)c2ccccc2OC(COCc2ccccc2)CN1C1CC1 (centres undefined)	2	-4	22	7	-3	26*
COC(=O)c1ccccc1NC1=C/C(=N\S(=O)(=O)c2cccs2)c2ccccc2C1=O	-12	24	4	-7	-4	-4
C#CCNC(=O)C[C@H]1C[C@@]2(C(=O)OC)C(=C[C@H](C(C)(C)C)O[C@@H]2C)N(Cc2cccc3ccccc23)C1=O	x	x	x	3	x	0
SMILES	ABHD5-PLIN5 inh	Beta2AR agonist	Arr AP2 block	MBD2 inh	Rin1-Abl PPI inh	UHRF1 MBD2 ctr
O=[N+]([O-])c1ccccc1S(=O)(=O)N1CCSCC1	-2	-6	0	1	3	66*
CN(C)c1ccc(C(=O)NC2(N3CCC3=O)CCCC2)cc1	-1	-4	17	4	1	31*
Fc1ccc(CSc2nnc(-c3cccnc3)n2Cc2ccco2)cc1	16	-3	0	1	-1	-3
COc1ccc(Cc2c(-c3ccc(C#N)cc3)nc3c(Cl)cc(C(F)(F)F)cn23)c(C)c1	-1	x	x	1	x	18
CC(=O)c1cc(-c2ccc(Cl)c(C(F)(F)F)c2)c(=O)n2c1CCC2	x	x	x	-7	x	0
Cc1ccc(C)c(NC(=O)Cn2nnc(-c3ccncc3)n2)c1	x	x	x	0	x	-1
CC1=NN(c2cccc(Cl)c2)C(=O)C1	17	0	-3	6	32*	14
COc1ccc(-n2c(SCC(=O)N(CC(C)C)CC(C)C)nnc2-c2ccncc2)cc1	x	x	x	-1	x	-1
COc1ccc(OCC(=O)Nc2nccs2)cc1	-6	-2	-38	-3	-1	0
CN(C)C(=O)c1ccc(Cc2cn(C)c3ccccc23)nc1	10	x	x	4	2	1
OC(CNCc1ccccc1)Cn1ccc2ccccc21 (centres undefined)	-3	17	1	-1	3	27*
Cc1ccc2c(c1)N(CC(=O)NC1CCCCC1C)C(=O)CO2 (centres undefined)	-6	0	4	2	-6	0
COc1ccc(Cl)cc1C(Nc1cccnc1)c1ccc2cccnc2c1O (centres undefined)	23*	8	15	0	4	-10
COC(=O)c1ccc(CSc2nc(-c3ccccc3)cs2)o1	0	-4	4	0	-5	21*
OCCCN=c1cc(-c2ccccc2)oc2ccc(Cl)cc12	-1	-19	-3	9	-5	-20
O=C(N/N=C/c1ccc(OC(F)F)cc1)c1ccc(CSc2nc3ccccc3[nH]2)cc1	0	11	-5	13	0	25*
CCC(=O)N1CCc2cc(Br)c(S(=O)(=O)N3CCC(C(=O)NC(C)(C)C)CC3)cc21	x	x	x	-1	x	-1
COC(=O)c1ccc2nc(-c3ccc(F)cc3)c(Cc3ccsc3)n2c1	7	x	x	6	4	24*
Cc1cc(NC(=O)CSc2nc(-c3ccccc3Cl)nc3c2c(=O)n(C)c(=O)n3C)no1	4	-10	9	7	7	23*
O=C(N=Nc1c(O)[nH]c2ccc(Cl)cc12)c1cc(-c2cccs2)nc2ccccc12	2	47*	6	-1	-6	-2

Screening data (PubChem BioAssay)
